Experimental data as given in ChEMBL document CHEMBL1133016, “Opiate aromatic pharmacophore structure-activity relationships in CTAP analogues determined by topographical bias, two-dimensional NMR, and biological activity assays” (J Med Chem, 2000).
Bridge positions count the residues as written; N and C are the ends. Square brackets hold non-standard residues; d marks the D form. Peptide text beside a SMILES is read from it. dTic = O=C(O)[C@H]1Cc2ccccc2CN1; Pen = CC(C)(S)[C@H](N)C(=O)O

Experiments:
[1] = biological target: Delta-type opioid receptor (Rattus norvegicus, UniProt P33533); test: Binding affinity for rat brain Opioid receptor delta 1
Delta-type opioid receptor, sequence (P33533 whole entry): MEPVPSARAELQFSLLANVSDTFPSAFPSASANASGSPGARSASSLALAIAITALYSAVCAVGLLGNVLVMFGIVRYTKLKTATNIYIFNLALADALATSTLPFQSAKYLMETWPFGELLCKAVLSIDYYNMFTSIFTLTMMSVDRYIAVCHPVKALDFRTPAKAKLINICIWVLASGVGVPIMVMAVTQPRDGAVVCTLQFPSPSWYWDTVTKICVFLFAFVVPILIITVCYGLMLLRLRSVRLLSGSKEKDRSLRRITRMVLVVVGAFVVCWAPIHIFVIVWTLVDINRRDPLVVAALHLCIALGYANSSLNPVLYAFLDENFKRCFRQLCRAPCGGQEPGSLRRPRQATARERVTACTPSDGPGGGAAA
In short: (§1)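 Whole-brain membranes from adult Sprague-Dawley rats (250-300 g), homogenized at 0 °C in 50 mM Tris-HCl pH 7.4, centrifuged at 48 000g, and preincubated at 25 °C to strip endogenous ligand. Competition run for 3 h at 25 °C in Tris-HCl with BSA, bestatin, bacitracin, captopril and PMSF. Radioligand was [3H][4′-Cl-Phe4]DPDPE 0.75 nM for δ or [3H]DAMGO 1.0 nM for μ, with ≥10 analogue concentrations. Nonspecific binding defined with 10 µM naltrexone; each analogue tested ≥3 times.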

[2] = biological target: Mu-type opioid receptor (Rattus norvegicus, UniProt P33535); test: Binding affinity for rat brain Opioid receptor mu 1; in short: as §1
Mu-type opioid receptor, sequence (P33535 whole entry): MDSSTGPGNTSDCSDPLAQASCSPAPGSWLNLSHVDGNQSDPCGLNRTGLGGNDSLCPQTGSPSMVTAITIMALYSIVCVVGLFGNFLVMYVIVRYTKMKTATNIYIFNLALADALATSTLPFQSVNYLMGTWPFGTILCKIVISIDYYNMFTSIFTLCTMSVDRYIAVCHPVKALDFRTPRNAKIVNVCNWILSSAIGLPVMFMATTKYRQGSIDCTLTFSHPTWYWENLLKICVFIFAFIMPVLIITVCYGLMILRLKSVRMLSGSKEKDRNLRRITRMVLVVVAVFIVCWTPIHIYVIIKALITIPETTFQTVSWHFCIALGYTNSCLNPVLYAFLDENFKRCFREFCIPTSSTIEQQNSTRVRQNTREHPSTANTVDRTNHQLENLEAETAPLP

[3] = species on record: Cavia porcellus; test: Evaluated for agonist activity as percent inhibition in electrically evoked twitch height in Guinea pig ileum (GPI) at 1 uM concentration of compound; type: functional
In short: (§2)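 Longitudinal muscle-myenteric plexus strips from nonterminal ileum of male Hartley guinea pigs (250-500 g). Held in Krebs-bicarbonate at 37 °C under 95% O₂/5% CO₂, 1 g resting tension after 15 min unloaded equilibration. Stimulated transmurally at 0.1 Hz, 0.4 ms pulses, supramaximal voltage. Agonist twitch effect read after 3 min incubation; antagonist added 2 min before agonist. Mean ± SEM.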

[4] = species on record: Cavia porcellus; test: Evaluated for antagonist activity as the rightward fold shift of dose response curve of the known agonist PL-017 in Guinea pig ileum (GPI) at 1 uM concentration of compound; type: functional; in short: as §2
[5] = species on record: Mus musculus; test: Evaluated for agonist activity as percent inhibition in electrically evoked twitch height in mouse vas deferens (MVD) at 1 uM concentration of compound; type: functional
In short: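 Vasa deferentia from male ICR mice (25-40 g), held in magnesium-free Krebs at 37 °C under 95% O₂/5% CO₂. Hung 15 min without tension, then under 0.5 g resting tension. Stimulated transmurally at 0.1 Hz, 2 ms pulses, supramaximal voltage. Twitch inhibition read 3 min after agonist, expressed relative to the pre-dose twitch height. Mean ± SEM.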

[6] = species on record: Cavia porcellus; test: Evaluated for antagonist activity as the rightward fold shift of dose response curve of the known agonist PL-017 in Guinea pig ileum (GPI). 1-fold indicates no change in the dose response curve; type: functional; in short: as §2

Structure (SMILES): C[C@@H](O)[C@H](NC(=O)[C@H]1NC(=O)[C@H]([C@@H](C)O)NC(=O)[C@H](CCCNC(=N)N)NC(=O)[C@@H](Cc2c[nH]c3ccccc23)NC(=O)[C@H](Cc2ccc(O)cc2)NC(=O)[C@@H](NC(=O)[C@@H](N)[C@@H](C)c2c[nH]c3ccccc23)CSSC1(C)C)C(N)=O
- IC50 [1]: 9180 nM
- IC50 [2]: 1360 nM

Structure (SMILES): C[C@@H](O)[C@H](NC(=O)[C@H]1NC(=O)[C@H]([C@@H](C)O)NC(=O)[C@H](CCCN=C(N)N)NC(=O)[C@@H](Cc2c[nH]c3ccccc23)NC(=O)[C@H](Cc2ccc(O)cc2)NC(=O)[C@@H](NC(=O)[C@@H](N)[C@@H](C)c2c[nH]c3ccccc23)CSSC1(C)C)C(N)=O
- inhibition at 1 µM [3]: 0%
- PL-017 shift [4]: 2.6
- inhibition at 1 µM [5]: 0%

Structure (SMILES): C[C@H](c1ccccc1)[C@H](N)C(=O)N[C@H]1CSSC(C)(C)[C@@H](C(=O)N[C@H](C(N)=O)[C@@H](C)O)NC(=O)[C@H]([C@@H](C)O)NC(=O)[C@H](CCCN=C(N)N)NC(=O)[C@@H](Cc2c[nH]c3ccccc23)NC(=O)[C@H](Cc2ccc(O)cc2)NC1=O [listing 1 of 2 here]
- inhibition at 1 µM [3]: 13%
- PL-017 shift [6]: 1
- inhibition at 1 µM [5]: 0%

Structure (SMILES): C[C@H](c1ccccc1)[C@@H](N)C(=O)N[C@H]1CSSC(C)(C)[C@@H](C(=O)N[C@H](C(N)=O)[C@@H](C)O)NC(=O)[C@H]([C@@H](C)O)NC(=O)[C@H](CCCN=C(N)N)NC(=O)[C@@H](Cc2c[nH]c3ccccc23)NC(=O)[C@H](Cc2ccc(O)cc2)NC1=O [listing 1 of 2 here]
- IC50 [1]: 1190 nM
- IC50 [2]: 20 nM

Structure (SMILES): C[C@@H](O)[C@H](NC(=O)[C@H]1NC(=O)[C@H]([C@@H](C)O)NC(=O)[C@H](CCCNC(=N)N)NC(=O)[C@@H](Cc2c[nH]c3ccccc23)NC(=O)[C@H](Cc2ccc(O)cc2)NC(=O)[C@@H](NC(=O)[C@H](N)[C@@H](C)c2c[nH]c3ccccc23)CSSC1(C)C)C(N)=O
- IC50 [1]: 7480 nM
- IC50 [2]: 12.1 nM

Structure (SMILES): C[C@@H](O)[C@H](NC(=O)[C@H]1NC(=O)[C@H]([C@@H](C)O)NC(=O)[C@H](CCCN=C(N)N)NC(=O)[C@@H](Cc2c[nH]c3ccccc23)NC(=O)[C@H](Cc2ccc(O)cc2)NC(=O)[C@@H](NC(=O)[C@H](N)[C@@H](C)c2ccccc2)CSSC1(C)C)C(N)=O [listing 1 of 2 here]
- inhibition at 1 µM [3]: 0%
- PL-017 shift [4]: 15
- inhibition at 1 µM [5]: 8%

Structure (SMILES): C[C@H](c1c[nH]c2ccccc12)[C@@H](N)C(=O)N[C@H]1CSSC(C)(C)[C@@H](C(=O)N[C@H](C(N)=O)[C@@H](C)O)NC(=O)[C@H]([C@@H](C)O)NC(=O)[C@H](CCCN=C(N)N)NC(=O)[C@@H](Cc2c[nH]c3ccccc23)NC(=O)[C@H](Cc2ccc(O)cc2)NC1=O
- inhibition at 1 µM [3]: 0%
- PL-017 shift [4]: 39
- inhibition at 1 µM [5]: 3.7%

Structure (SMILES): C[C@H](c1c[nH]c2ccccc12)[C@H](N)C(=O)N[C@H]1CSSC(C)(C)[C@@H](C(=O)N[C@H](C(N)=O)[C@@H](C)O)NC(=O)[C@H]([C@@H](C)O)NC(=O)[C@H](CCCN=C(N)N)NC(=O)[C@@H](Cc2c[nH]c3ccccc23)NC(=O)[C@H](Cc2ccc(O)cc2)NC1=O
- inhibition at 1 µM [3]: 0%
- PL-017 shift [4]: 1
- inhibition at 1 µM [5]: 0%

Structure (SMILES): C[C@@H](O)[C@H](NC(=O)[C@H]1NC(=O)[C@H]([C@@H](C)O)NC(=O)[C@H](CCCN=C(N)N)NC(=O)[C@@H](Cc2c[nH]c3ccccc23)NC(=O)[C@H](Cc2ccc(O)cc2)NC(=O)[C@@H](NC(=O)[C@@H](N)[C@@H](C)c2ccccc2)CSSC1(C)C)C(N)=O
- inhibition at 1 µM [3]: 0%
- PL-017 shift [4]: 1
- inhibition at 1 µM [5]: 35%

Structure (SMILES): C[C@H](c1c[nH]c2ccccc12)[C@@H](N)C(=O)N[C@H]1CSSC(C)(C)[C@@H](C(=O)N[C@H](C(N)=O)[C@@H](C)O)NC(=O)[C@H]([C@@H](C)O)NC(=O)[C@H](CCCNC(=N)N)NC(=O)[C@@H](Cc2c[nH]c3ccccc23)NC(=O)[C@H](Cc2ccc(O)cc2)NC1=O
- IC50 [1]: 3640 nM
- IC50 [2]: 18.7 nM

Structure (SMILES): C[C@@H](O)[C@H](NC(=O)[C@H]1NC(=O)[C@H]([C@@H](C)O)NC(=O)[C@H](CCCN=C(N)N)NC(=O)[C@@H](Cc2c[nH]c3ccccc23)NC(=O)[C@H](Cc2ccc(O)cc2)NC(=O)[C@@H](NC(=O)[C@H]2Cc3c([nH]c4ccccc34)CN2)CSSC1(C)C)C(N)=O [listing 1 of 2 here]
- IC50 [1]: 211 nM
- IC50 [2]: 173 nM

Structure (SMILES): C[C@@H](O)[C@H](NC(=O)[C@H]1NC(=O)[C@H]([C@@H](C)O)NC(=O)[C@H](CCCN=C(N)N)NC(=O)[C@@H](Cc2c[nH]c3ccccc23)NC(=O)[C@H](Cc2ccc(O)cc2)NC(=O)[C@@H](NC(=O)[C@H](N)[C@@H](C)c2c[nH]c3ccccc23)CSSC1(C)C)C(N)=O
- inhibition at 1 µM [3]: 0%
- PL-017 shift [4]: 68
- inhibition at 1 µM [5]: 0%

Structure (SMILES): C[C@H](c1c[nH]c2ccccc12)[C@H](N)C(=O)N[C@H]1CSSC(C)(C)[C@@H](C(=O)N[C@H](C(N)=O)[C@@H](C)O)NC(=O)[C@H]([C@@H](C)O)NC(=O)[C@H](CCCNC(=N)N)NC(=O)[C@@H](Cc2c[nH]c3ccccc23)NC(=O)[C@H](Cc2ccc(O)cc2)NC1=O
- IC50 [1]: 7460 nM
- IC50 [2]: 3400 nM

Structure (SMILES): C[C@H](c1ccccc1)[C@H](N)C(=O)N[C@H]1CSSC(C)(C)[C@@H](C(=O)N[C@H](C(N)=O)[C@@H](C)O)NC(=O)[C@H]([C@@H](C)O)NC(=O)[C@H](CCCN=C(N)N)NC(=O)[C@@H](Cc2c[nH]c3ccccc23)NC(=O)[C@H](Cc2ccc(O)cc2)NC1=O [listing 2 of 2 here]
- IC50 [1]: 13200 nM
- IC50 [2]: 5420 nM

Structure (SMILES): C[C@@H](O)[C@H](NC(=O)[C@H]1NC(=O)[C@H]([C@@H](C)O)NC(=O)[C@H](CCCN=C(N)N)NC(=O)[C@@H](Cc2c[nH]c3ccccc23)NC(=O)[C@H](Cc2ccc(O)cc2)NC(=O)[C@@H](NC(=O)[C@H](N)Cc2c[nH]c3ccccc23)CSSC1(C)C)C(N)=O [listing 1 of 2 here]
- inhibition at 1 µM [3]: 43%
- PL-017 shift [4]: 1
- inhibition at 1 µM [5]: 13.6%

Structure (SMILES): C[C@@H](O)[C@H](NC(=O)[C@H]1NC(=O)[C@H]([C@@H](C)O)NC(=O)[C@H](CCCN=C(N)N)NC(=O)[C@@H](Cc2c[nH]c3ccccc23)NC(=O)[C@H](Cc2ccc(O)cc2)NC(=O)[C@@H](NC(=O)[C@H](N)Cc2c[nH]c3ccccc23)CSSC1(C)C)C(N)=O [listing 2 of 2 here]
- IC50 [1]: 3530 nM
- IC50 [2]: 1.39 nM

Structure (SMILES): C[C@@H](O)[C@H](NC(=O)[C@H]1NC(=O)[C@H]([C@@H](C)O)NC(=O)[C@H](CCCN=C(N)N)NC(=O)[C@@H](Cc2c[nH]c3ccccc23)NC(=O)[C@H](Cc2ccc(O)cc2)NC(=O)[C@@H](NC(=O)[C@H]2Cc3c([nH]c4ccccc34)CN2)CSSC1(C)C)C(N)=O [listing 2 of 2 here]
- inhibition at 1 µM [3]: 18%
- PL-017 shift [4]: 1.2

Structure (SMILES): C[C@@H](O)[C@H](NC(=O)[C@H]1NC(=O)[C@H]([C@@H](C)O)NC(=O)[C@H](CCCNC(=N)N)NC(=O)[C@@H](Cc2c[nH]c3ccccc23)NC(=O)[C@H](Cc2ccc(O)cc2)NC(=O)[C@@H](NC(=O)[C@@H](N)[C@@H](C)c2ccccc2)CSSC1(C)C)C(N)=O
- IC50 [1]: > 15000 nM
- IC50 [2]: 1500 nM

Structure (SMILES): C[C@@H](O)[C@H](NC(=O)[C@H]1NC(=O)[C@H]([C@@H](C)O)NC(=O)[C@H](CCCNC(=N)N)NC(=O)[C@@H](Cc2c[nH]c3ccccc23)NC(=O)[C@H](Cc2ccc(O)cc2)NC(=O)[C@@H](NC(=O)[C@H](N)Cc2ccccc2)CSSC1(C)C)C(N)=O
- inhibition at 1 µM [3]: 4%
- PL-017 shift [4]: 55
- inhibition at 1 µM [5]: 17%

Structure (SMILES): C[C@H](c1ccccc1)[C@@H](N)C(=O)N[C@H]1CSSC(C)(C)[C@@H](C(=O)N[C@H](C(N)=O)[C@@H](C)O)NC(=O)[C@H]([C@@H](C)O)NC(=O)[C@H](CCCN=C(N)N)NC(=O)[C@@H](Cc2c[nH]c3ccccc23)NC(=O)[C@H](Cc2ccc(O)cc2)NC1=O [listing 2 of 2 here]
- inhibition at 1 µM [3]: 0%
- PL-017 shift [4]: 19
- inhibition at 1 µM [5]: 34%

Structure (SMILES): C[C@@H](O)[C@H](NC(=O)[C@H]1NC(=O)[C@H]([C@@H](C)O)NC(=O)[C@H](CCCN=C(N)N)NC(=O)[C@@H](Cc2c[nH]c3ccccc23)NC(=O)[C@H](Cc2ccc(O)cc2)NC(=O)[C@@H](NC(=O)[C@H]2Cc3ccccc3CN2)CSSC1(C)C)C(N)=O (H-[dTic]CY[dW]RT[Pen]T-NH2; disulfide 2-7)
- inhibition at 1 µM [3]: 1%
- PL-017 shift [4]: 60
- inhibition at 1 µM [5]: 10%

Structure (SMILES): C[C@@H](O)[C@H](NC(=O)[C@H]1NC(=O)[C@H]([C@@H](C)O)NC(=O)[C@H](CCCN=C(N)N)NC(=O)[C@@H](Cc2c[nH]c3ccccc23)NC(=O)[C@H](Cc2ccc(O)cc2)NC(=O)[C@@H](NC(=O)[C@H](N)[C@@H](C)c2ccccc2)CSSC1(C)C)C(N)=O [listing 2 of 2 here]
- IC50 [1]: 1320 nM
- IC50 [2]: 21 nM
